High-throughput results as filed in PubChem.
KCNQ1 act: potentiators or activators of human KCNQ1 potassium channel | P51787 | CHO-K1 KCNQ1, thallium flux FluxOR fluorescence; active compounds read high | B-score at 10 µM | hit rate 0.35% among 310,000;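 active = fluorescence ratio B-score, a plate-corrected score, at least three library SD, with initial intensity B-score within 5 SD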
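Assay system: CHO-K1 cells stably expressing KCNQ1. Medium: assay buffer for compound exposure, DMSO matched across wells. Timing: 37 °C overnight plating, 90-min dark dye load, 20-min compound pretreatment. Signal: kinetic FluxOR fluorescence, 10 s baseline plus 110 s post-stimulus.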
hERG protect: shields human hERG channel from block by proarrhythmic agents. Q12809. CHO-hERG, FluxOR thallium flux, dofetilide IC70 present. activation (rescue from dofetilide block), less the hit threshold, % at 10 µM. hit rate 0.51% among 310,000;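 active = activation above the mean of controls blocked by dofetilide plus 5 SD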;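 note: thallium influx through hERG after potassium depolarization seen as dye fluorescence rise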
KCNQ1 inh: inhibitors of human KCNQ1 potassium channel | B-score at 10 µM | CHO-K1 KCNQ1, FluxOR thallium flux fluorescence; active compounds read high | hit rate 1.3% among 310,000 | P51787 | AID 2642;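 active = compounds whose thallium flux B-score, printed positive for inhibition, exceeds three library SD while starting fluorescence stays within three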;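 note: channel opened by potassium depolarization with thallium stimulus after 20 min compound exposure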
Kir21 block: Kir2.1 (mouse) channel inhibition; B-score at 10 µM; hit rate 0.85% among 310,000; P35561; HEK293-Kir2.1, FluxOR thallium flux fluorescence; active compounds read low; AID 1672;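 active = fluorescence ratio B-score at or below minus 3 SD of library scores, with starting-brightness B-score within 2 SD, cut at about -4.2 in these data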;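 note: channel flux triggered by added potassium and thallium sulfate stimulus; B-score of peak minus minimum fluorescence over baseline after thallium stimulus; more negative B-score means stronger Kir2.1 block with less thallium influx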
KCNK3 block: human KCNK3 channel inhibition, primary screen | CHO-KCNK3 thallium flux, FluxOR fluorescence; active compounds read low | B-score at 10 µM | hit rate 0.84% among 340,000 | O14649 | AID 602410;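 active = B-score under library mean minus 4 SD, starting fluorescence ratio at most library mean plus 5 SD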;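 note: more negative B-score means stronger inhibition of thallium flux through KCNK3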
Target sequence (O14649 whole entry, looked up): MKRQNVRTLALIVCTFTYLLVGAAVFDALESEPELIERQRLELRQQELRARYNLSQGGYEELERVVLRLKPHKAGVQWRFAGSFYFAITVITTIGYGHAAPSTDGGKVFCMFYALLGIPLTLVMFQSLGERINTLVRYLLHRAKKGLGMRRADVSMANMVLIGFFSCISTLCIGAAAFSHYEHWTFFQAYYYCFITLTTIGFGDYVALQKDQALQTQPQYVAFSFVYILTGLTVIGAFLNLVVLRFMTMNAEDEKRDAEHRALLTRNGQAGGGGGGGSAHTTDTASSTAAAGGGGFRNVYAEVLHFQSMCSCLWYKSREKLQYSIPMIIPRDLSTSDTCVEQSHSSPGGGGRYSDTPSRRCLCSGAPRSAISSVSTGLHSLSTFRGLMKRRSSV
KCNK9 inh: human KCNK9 channel inhibition; B-score at 10 µM; hit rate 1.2% among 310,000; HEK293 KCNK9, FluxOR thallium flux fluorescence; active compounds read low; AID 488922; Q9NPC2;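 active = ratio B-score over 3 SD below the library mean, with starting fluorescence within 5 SD of its mean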;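 note: negative B-score means less thallium flux so channel inhibition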
KCNK9 block conf: confirmation of human KCNK9 potassium channel inhibitors; shares compounds with KCNK9 inh; HEK293 KCNK9 cells, FluxOR thallium flux fluorescence; inhibition, % at 10 µM; hit rate 43% among 4,900; AID 492992;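 active = thallium signal inhibited by more than 5 SD of the compound-free buffer control wells, on both duplicate plates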;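 note: 0% = assay buffer control wells without compound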
Kir21 sel: mouse Kir2.1 off-target activity of KCNK9 modulators | inhibition, % at 10 µM | hit rate 4% among 4,900 | Kir2.1 cells, FluxOR thallium flux fluorescence | shares compounds with KCNK9 inh;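 active = thallium signal drop more than 5 SD beyond the mean of the no-compound control wells, seen in both duplicate plates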;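 note: signal is fluorescence rise after thallium addition divided by baseline fluorescence; plate controls were assay buffer only for no effect and full block by chlorpromazine control for full effect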
HEK293 Tl ctr: second check of KCNK9 modulator effects in non-induced HEK293 cells | AID 492997 | shares compounds with KCNK9 inh | FluxOR thallium flux | hit rate 40% among 4,900 | inhibition, % at 10 µM;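 active = thallium signal drop beyond 5 SD of the untreated control mean, on both duplicate plates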;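 note: plate controls were buffer only IC0 wells for no effect and SID17386958 at its maximal inhibitory level for full effect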
KCNK3 inh conf: human KCNK3 channel inhibition, confirmation assay; AID 651638; CHO-KCNK3 thallium flux, FluxOR fluorescence; 0% buffer, 100% carvedilol maximal block; shares compounds with KCNK3 block; hit rate 99% among 2,400; ratio percent of control, % at 10 µM;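 active = ratio percent of control, averaged over triplicates, above buffer control mean plus 5 SD, cut at about 64% in these data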;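 note: ratio is the fluorescence rise from min to max over baseline after thallium stimulus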
KCNK3 uninduced: counter-screen for KCNK3 inhibitors: effect in non-induced cells; shares compounds with KCNK3 block; non-induced KCNK3 parental cells, FluxOR thallium flux; active compounds read low; thallium flux ratio (lower = more inhibition) at 10 µM; hit rate 40% among 2,400; AID 651747;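 active = thallium flux ratio, averaged over three wells, more than 5 SD below the buffer control mean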;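 note: host cells are CHO cells without KCNK3 induction; ratio is peak minus trough fluorescence over baseline then normalized to buffer controls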
Active calls of the source: *; i = inactive; . = no result given. An excerpt weighted towards active compounds, which were near 3.7% of everything screened.

SMILES	KCNQ1 act	hERG protect	KCNQ1 inh	Kir21 block	KCNK3 block	KCNK9 inh	KCNK9 block conf	Kir21 sel	HEK293 Tl ctr	KCNK3 inh conf	KCNK3 uninduced
COc1ccccc1C1CCN(c2cc(O)ccc2[N+](=O)[O-])CC1	i	-13	11*	-0.04	-10*	-11*	55%*	i	44%*	111*	i
CCOc1ncccc1C(=O)Nc1cccc(-c2nc3cccnc3s2)c1	i	-11	i	0.05	-9.6*	-10*	i	i	i	101*	i
CC(C)(C)c1cc(C(=O)NNc2cccc(Cl)c2)n(Cc2ccccc2)n1	i	-11	10*	-2.2	-12*	-15*	64%*	i	48%*	123*	i
CCCCNC(=O)[C@H]1C[C@H]1[C@@H](O)[C@H](CO)NC(=O)[C@H](Cc1ccccc1)NC(=O)OC(C)(C)C	i	-4	i	-0.15	i	i	i	i	i	.	.
N=c1c2c(-c3ccccc3)c(-c3ccccc3)n(Cc3ccco3)c2ncn1Cc1ccco1	i	-38	11*	-9.8*	-14*	-8.7*	54%*	46%*	31%*	110*	0.15*
CCn1c(C(=O)N2CCC(C(=O)NCCCSC3CCCCC3)CC2)cc2sccc21	i	-21	i	-0.15	-9.3*	i	i	i	i	92*	i
CCOc1ccccc1C1c2[nH]c3ccccc3c2C[C@H]2C(=O)N(C3CC3)CC(=O)N12 (stereo partly drawn)	i	-7	i	-0.63	i	i	.	.	.	.	.
CC(C)S(=O)(=O)c1csc(NC(=O)Nc2cc(Cl)ccc2Cl)c1Cl	i	-8	i	-0.15	-11*	-8.2*	54%*	i	38%*	139*	0.14*
Fc1ccc(C(CCCn2nnc(-c3cccnc3)n2)c2ccc(F)cc2)cc1	i	-18	15*	0.01	-15*	-12*	55%*	i	38%*	148*	i
O=C(NCCc1ccccc1F)C1CC(=O)N(c2cccc(C(F)(F)F)c2)C1 (stereo not drawn)	.	.	.	.	i	.	.	.	.	.	.
CN(CC(=O)NC1CCCCCCC1)S(=O)(=O)c1cccc2cccnc12	i	-6	i	0.03	i	i	i	i	i	.	.
C=CCOC(=O)C1=C(C)OC(N)=C(C#N)C1c1c(C)nn(-c2ccccc2)c1Cl (stereo not drawn)	i	-7	i	-0.88	-10*	-8.4*	50%*	i	34%*	.	.
COc1ccc(NC(=O)c2ccc(S(=O)(=O)C(F)F)cc2)c(OC)c1	i	-3	i	0.2	i	i	.	.	.	.	.
CCOC(=O)C(C)Sc1nc2c(c(-c3cccs3)c1C#N)CCC2 (stereo not drawn)	i	1	i	0.34	i	i	i	i	i	.	.
O=C(c1ccc(S(=O)(=O)N2CCCC2)cc1)N1CCN(c2ccccc2)CC1	i	-8	i	1.1	i	i	.	.	.	.	.
O=C(NCc1ccccn1)C(=O)NCC1OCCN1S(=O)(=O)c1ccc(F)cc1 (stereo not drawn)	i	-8	i	-1.2	i	i	.	.	.	.	.
CCCCNC(=O)c1onc(CSc2cc(C)cc(C)c2)c1C(=O)NCCCC	i	-7	i	0.41	i	i	i	i	i	.	.
CC(=O)c1cccc(NC(=O)CN2CCc3cc4c(cc3C2C)OCCCO4)c1 (stereo not drawn)	i	-10	i	0.47	i	i	i	i	i	.	.
O=C/C(=C\Nc1ccccn1)c1nc2cc(Cl)ccc2o1	i	-10	i	-2.1	i	-8.5*	35%*	i	i	114*	i
